Measurements published in ChEMBL document CHEMBL5329186, “Identification of novel 1,2,3-triazole isatin derivatives as potent SARS-CoV-2 3CLpro inhibitors via click-chemistry-based rapid screening” (RSC Med Chem, 2023).
Calls of active or inactive are those of the source. The rule behind the calls is not given here.

Legend:
[1] = biological target: Replicase polyprotein 1ab (Severe acute respiratory syndrome coronavirus 2) (UniProt P0DTD1); test: Inhibition of SARS-CoV-2 MPro at 5 uM using MCAAVLQSGFR-Lys(Dnp)-Lys-NH2 as substrate incubated for 10 mins by FRET assay
In short: (§1)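 3CLpro FRET assay at 5 μM compound, run as the standard protocol (10 min 37 °C preincubation, ex 320/em 405 nm kinetic read). The assay buffer either contained 4 mM DL-dithiothreitol or had none added. Ebselen served as the control.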

[2] = biological target: Replicase polyprotein 1ab (Severe acute respiratory syndrome coronavirus 2) (UniProt P0DTD1); test: Inhibition of SARS-CoV-2 MPro at 5 uM using MCAAVLQSGFR-Lys(Dnp)-Lys-NH2 as substrate in presence of DTT incubated for 10 mins by FRET assay; in short: as §1
[3] = biological target: Replicase polyprotein 1ab (Severe acute respiratory syndrome coronavirus 2) (UniProt P0DTD1); test: Inhibition of SARS-CoV-2 MPro at 1 uM using MCAAVLQSGFR-Lys(Dnp)-Lys-NH2 as substrate incubated for 10 mins by FRET assay relative to control
[4] = biological target: Replicase polyprotein 1ab (Severe acute respiratory syndrome coronavirus 2, UniProt P0DTD1); test: Inhibition of SARS-CoV-2 MPro using MCAAVLQSGFR-Lys(Dnp)-Lys-NH2 as substrate incubated for 10 mins by FRET assay
In short: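 Same 3CLpro FRET protocol (enzyme working 1.5 μM, substrate 500 μM, Tris/NaCl/glycerol buffer pH 7.3, 10 min 37 °C preincubation, ex 320/em 405 nm kinetic read for 10 min). Compounds were tested at 0.1, 0.5, 1 and 5 μM from 5 mM DMSO stocks. IC50 is the average of three independent experiments.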

Vero C1008 = test: Cytotoxicity against African green monkey Vero E6 assessed as inhibition of cell growth at 20 uM incubated for 26 hrs; format: toxicity, cell-based; conditions: chlorocebus sabaeus, vero c1008, 26 h
[5] = Cytotoxicity against African green monkey Vero E6 assessed as inhibition of cell growth incubated for 26 hrs; format: toxicity, cell-based; conditions: chlorocebus sabaeus, Vero E6 cells (Vero C1008)
In short: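 Vero E6 cells were seeded at 1.7 × 10^4/well in DMEM high glucose/10% FBS and grown 24 h at 37 °C, 5% CO2. Compound was then added in DMEM/5% FBS, final 1% DMSO, for 26 h. Viability was read with the CellTiter 96 aqueous nonradioactive proliferation assay. Values are averages of three or more replicate assays.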

SMILES | inhibition [1] | inhibition [2] | inhibition [3] | IC50 [4] | Activity (Vero C1008) | CC50 at 26 h [5]
O=c1c2ccccc2[se]n1-c1ccccc1 | Active | inactive |  |  |  | 
NC(=O)c1ccc2c(c1)C(=O)C(=O)N2Cc1cn(Cc2ccc(C(F)(F)F)cc2F)nn1 |  |  | 78.1% | 0.53 µM | Not Active | > 20 µM
NC(=O)c1ccc2c(c1)C(=O)C(=O)N2Cc1cn(Cc2cccc(Cl)c2)nn1 | Active | Active | 76.4% | 0.44 µM | Not Active | > 20 µM
NC(=O)c1ccc2c(c1)C(=O)C(=O)N2Cc1cn(Cc2ccc(S(N)(=O)=O)cc2)nn1 |  |  | 73.3% | 1.12 µM | Not Active | > 20 µM
NC(=O)c1ccc2c(c1)C(=O)C(=O)N2Cc1ccc2ccccc2c1 | Active | Active | 87.3% | 0.3 µM | Not Active | < 2.2 µM
